The record followed here is ChEMBL document CHEMBL2021865, “Design, synthesis and structure-activity relationship of N-substituted tropane muscarinic acetylcholine receptor antagonists” (Bioorg Med Chem Lett, 2012).

Activity calls are given as the source filed them. No cut-off for these calls is given here. Bounds are passed on as bounds.

Series [1] has as its target T1, Muscarinic acetylcholine receptor M3 (Homo sapiens, UniProt P20309). The series can be described thus: Antagonist activity at human muscarinic acetylcholine M3 receptor expressed in CHO cells assessed as inhibition of Ach-induced calcium mobilization by FLIPR analysis. The class given is functional, cell-based. The method in brief:
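Calcium mobilization read by standard FLIPR protocol. IC50 in nM, mean of two or more independent assays.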
Target sequence in this assay (P20309 whole entry): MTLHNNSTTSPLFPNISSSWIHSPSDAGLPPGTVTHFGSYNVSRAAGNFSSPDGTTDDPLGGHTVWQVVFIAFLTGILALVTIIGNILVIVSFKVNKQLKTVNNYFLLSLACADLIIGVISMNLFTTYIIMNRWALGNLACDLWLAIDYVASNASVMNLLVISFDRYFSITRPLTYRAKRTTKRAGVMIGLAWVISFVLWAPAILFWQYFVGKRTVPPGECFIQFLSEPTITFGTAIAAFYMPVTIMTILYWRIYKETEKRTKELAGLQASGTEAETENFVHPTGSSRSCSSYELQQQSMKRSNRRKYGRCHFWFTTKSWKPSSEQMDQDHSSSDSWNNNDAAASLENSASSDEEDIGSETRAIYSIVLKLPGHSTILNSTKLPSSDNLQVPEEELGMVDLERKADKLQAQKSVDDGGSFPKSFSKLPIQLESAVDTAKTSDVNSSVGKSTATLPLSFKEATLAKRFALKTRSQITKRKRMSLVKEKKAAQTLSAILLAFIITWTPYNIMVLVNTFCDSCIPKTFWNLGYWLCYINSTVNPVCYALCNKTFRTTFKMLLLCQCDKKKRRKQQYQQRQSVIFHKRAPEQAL

Series [2] concerns the target T1, Muscarinic acetylcholine receptor M3. Description: Antagonist potency at human muscarinic acetylcholine M3 receptor expressed in CHO cells assessed as inhibition of Ach-induced calcium mobilization by FLIPR analysis relative to control. The class given is functional, cell-based. Particulars: for Kb: read-out: pA2 (converted). The essentials:
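Human M3 receptor in CHO cells, ACh-stimulated calcium mobilization by FLIPR. pA2 derived from the ratio of the ACh EC50 with and without antagonist. Run only where the IC50 was below 10 nM. Values above 11 could not be determined accurately.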
Target sequence in this assay (P20309 whole entry): as above

In series [3] the target is T2, Muscarinic acetylcholine receptor M1 (Homo sapiens, UniProt P11229).
T2 sequence (P11229 whole entry): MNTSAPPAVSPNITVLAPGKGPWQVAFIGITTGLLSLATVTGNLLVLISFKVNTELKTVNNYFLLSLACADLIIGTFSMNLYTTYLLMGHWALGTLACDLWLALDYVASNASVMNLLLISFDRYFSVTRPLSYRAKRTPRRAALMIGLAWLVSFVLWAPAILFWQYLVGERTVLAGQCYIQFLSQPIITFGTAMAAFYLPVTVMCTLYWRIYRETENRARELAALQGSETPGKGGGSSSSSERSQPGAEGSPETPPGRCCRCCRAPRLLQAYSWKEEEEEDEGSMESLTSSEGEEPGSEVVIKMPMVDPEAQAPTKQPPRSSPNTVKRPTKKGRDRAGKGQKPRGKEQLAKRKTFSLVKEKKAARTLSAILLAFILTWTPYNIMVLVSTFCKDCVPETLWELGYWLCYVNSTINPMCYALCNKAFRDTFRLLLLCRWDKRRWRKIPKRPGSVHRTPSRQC
Description: Displacement of [3H]-N-methyl scopolamine from muscarinic acetylcholine M1 receptor expressed in CHO cell membrane. The class given is cell membranes. The essentials:
(§1)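 Membranes from CHO cells, SPA-format radioligand binding against 0.5 nM [3H]-N-methyl scopolamine. Values are the mean of three independent assays.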
On the technique in general: Loss of bound radioactivity is the signal in a displacement assay; it reports binding, not function.

The target in series [4] is T1, Muscarinic acetylcholine receptor M3. Description: Displacement of [3H]-N-methyl scopolamine from muscarinic acetylcholine M3 receptor expressed in CHO cell membrane. Type of series: cell membranes. The method in brief:
as §1
Target sequence in this assay (P20309 whole entry): as the sequence (P20309 whole entry) above

The nature of series [5]: Plasma clearance in rat at 1 mg/kg, iv. The class given is ADME, organism-based. The arrangement: dose 1 mg/kg, route intravenous. The method in brief:
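Rats dosed iv at 1 mg/kg. Systemic plasma clearance in ml/min/kg.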

The subject of series [6] is Mus musculus. Description: Antagonist potency at muscarinic acetylcholine M3 receptor in intranasally dosed mouse assessed as inhibition of Mch-induced bronchoconstriction. The class given is functional. The method in brief: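 Conscious mice challenged with methacholine to induce bronchoconstriction. ED50 expressed as µg per mouse, n = 1.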
Another series deals with Rattus norvegicus. Description: Oral bioavailability in rat at 2 mg/kg. The class given is ADME, organism-based. The following applies: in vivo, BLD = below limit of detection. The essentials: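 Rats dosed orally at 2 mg/kg. Percent bioavailability calculated from plasma levels.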
Series [7] relates to Mus musculus. Description: Bronchoprotective activity in mouse against methacholine-induced bronchoconstriction assessed as time duration of bronchoprotection at 0.05 ug administered intranasally. Type of series: functional. The essentials: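 Conscious mice, methacholine-induced bronchoconstriction. Duration of bronchoprotection taken as the time to 50% loss of maximum protection.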

The target of series [8] is T3, Muscarinic acetylcholine receptor M2 (Homo sapiens, UniProt P08172).
T3 sequence (P08172 whole entry): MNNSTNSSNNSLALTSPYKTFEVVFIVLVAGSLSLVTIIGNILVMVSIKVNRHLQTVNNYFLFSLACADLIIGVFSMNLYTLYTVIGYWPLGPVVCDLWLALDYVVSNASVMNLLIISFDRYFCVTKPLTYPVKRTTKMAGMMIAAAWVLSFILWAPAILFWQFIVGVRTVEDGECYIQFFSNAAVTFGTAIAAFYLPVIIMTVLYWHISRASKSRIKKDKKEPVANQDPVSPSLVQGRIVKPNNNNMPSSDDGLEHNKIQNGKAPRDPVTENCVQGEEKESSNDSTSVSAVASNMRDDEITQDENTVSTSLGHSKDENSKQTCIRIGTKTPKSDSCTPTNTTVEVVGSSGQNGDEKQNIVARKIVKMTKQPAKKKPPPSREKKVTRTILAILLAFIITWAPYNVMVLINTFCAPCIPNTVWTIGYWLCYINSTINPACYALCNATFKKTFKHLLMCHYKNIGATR
The series can be described thus: Displacement of [3H]-N-methyl scopolamine from muscarinic acetylcholine M2 receptor expressed in CHO cell membrane. The class given is cell membranes. The method in brief: as §1

Series [9] has as its target T1, Muscarinic acetylcholine receptor M3.
Target sequence in this assay (P20309 whole entry, looked up): as the sequence (P20309 whole entry) above

By IC50 is commonly meant the concentration needed to halve the response being measured. Turning to `C=CCCCC[N@+]1(C)C2CCC1C[C@H](CC(C#N)(c1ccccc1)c1ccccc1)C2` [listing 1 of 2 here], the IC50 in series [1] is under 10 nM. In [2], the Kb is under 0.01 nM.

In the case of `CCC[N+]1(C)[C@@H]2CC[C@H]1C[C@@H](CC(C#N)(c1ccccc1)c1ccccc1)C2` (mixture of isomers), the IC50 in [1] was under 10 nM. The Kb in [2] is 0.0501 nM.

For the compound `C[N@+]1(CCCc2ccccc2)C2CCC1C[C@@H](CC(C#N)(c1ccccc1)c1ccccc1)C2`, the IC50 in [1] is under 10 nM. Further, the Kb in [2] is under 0.01 nM.

In the case of `C[N@+]1(CCCOCc2ccccc2)C2CCC1C[C@@H](CC(C#N)(c1ccccc1)c1ccccc1)C2`, the half-maximal inhibitory concentration (IC50) in [1] was under 10 nM. Also, in series [2], the Kb was 0.0398 nM.

In the case of `C[N+]1(CCC2CCCCC2)[C@@H]2CC[C@H]1C[C@@H](CC(C#N)(c1ccccc1)c1ccccc1)C2` (mixture of isomers), the 50% inhibitory concentration (IC50) in [1] is 109 nM.

`C[N@+]1(CCCOc2ccccc2)C2CCC1C[C@@H](CC(C#N)(c1ccccc1)c1ccccc1)C2`: the IC50 in series [1] is under 10 nM. The Kb in series [2] is under 0.01 nM.

With `CCCCCCCC[N@+]1(C)C2CCC1C[C@H](CC(C#N)(c1ccccc1)c1ccccc1)C2`, in [1], the IC50 was under 10 nM. Besides, the Kb in series [2] was 0.0794 nM.

With `CCCC[N@+]1(C)C2CCC1C[C@H](CC(C#N)(c1ccccc1)c1ccccc1)C2`, the IC50 in series [1] is under 10 nM. In addition, in series [2], the Kb is under 0.01 nM.

For the compound `C[N@+]1(CCOc2ccccc2)C2CCC1C[C@@H](CC(C#N)(c1ccccc1)c1ccccc1)C2`, the IC50 in series [1] is under 10 nM. The Kb in series [2] was under 0.01 nM.

On to `C[N@+]1(CC2CC2)C2CCC1C[C@H](CC(C#N)(c1ccccc1)c1ccccc1)C2`, for which the IC50 in series [1] stood at 26.3 nM.

On to `CCCCCCCCCCCC[N+]1(C)[C@@H]2CC[C@H]1C[C@H](CC(C#N)(c1ccccc1)c1ccccc1)C2` (mixture of isomers), for which the IC50 in series [1] worked out at 64 nM.

Take `C[N+]1(CC2CCCCC2)[C@@H]2CC[C@H]1C[C@@H](CC(C#N)(c1ccccc1)c1ccccc1)C2` (mixture of isomers): the IC50 in series [1] was 89.6 nM.

`C=CC[N+]1(C)[C@@H]2CC[C@H]1C[C@@H](CC(C#N)(c1ccccc1)c1ccccc1)C2` (mixture of isomers): the IC50 in series [1] was under 10 nM. In series [2], the Kb is 1.26 nM.

As for `C=CCCCC[N@+]1(C)C2CCC1C[C@@H](CC(C#N)(c1ccccc1)c1ccccc1)C2`, the IC50 in series [1] was found to be 32 nM.

For orientation: Ki means the equilibrium dissociation constant of an inhibitor or competing ligand from its target. Low readings indicate a stronger hold on the target, high ones a looser hold on the target. By clearance is commonly meant the volume of plasma or blood freed of the substance per unit of time. A high value points to efficient removal. As usually defined, the pA2 is the negative logarithm of the molar antagonist concentration that doubles the agonist concentration needed for the same response. In the case of `C=CCCCC[N@+]1(C)C2CCC1C[C@H](CC(C#N)(c1ccccc1)c1ccccc1)C2.[Br-]`, the Ki in [3] came out at 0.12 nM; in series [4], 0.16 nM; in [8] it was 0.1 nM. The clearance in series [5] was determined as 125 mL/min/kg. Also, the pA2 in series [2] (cho) is over 11. The ED50 with Mus musculus [6] was determined as 0.02 µg. Further, in the series on Rattus norvegicus, the F entry is “BLD”. Moreover, the Time with Mus musculus [7] is over 96 h.

For the compound `CC[N+]1(C)[C@@H]2CC[C@H]1C[C@@H](CC(C#N)(c1ccccc1)c1ccccc1)C2` (mixture of isomers), the IC50 in series [1] is under 10 nM. Further, in series [2], the Kb was 0.0501 nM.

Take `C[N+]1(CCCC#N)[C@@H]2CC[C@H]1C[C@@H](CC(C#N)(c1ccccc1)c1ccccc1)C2` (mixture of isomers): the IC50 in series [1] was under 10 nM. Besides, in series [2], the Kb is 0.158 nM.

For the compound `COCC[N+]1(C)[C@@H]2CC[C@H]1C[C@@H](CC(C#N)(c1ccccc1)c1ccccc1)C2` (mixture of isomers), the IC50 in series [1] is under 10 nM. Besides, in [2], the Kb is 0.501 nM.

In the case of `CCCCCC[N@+]1(C)C2CCC1C[C@H](CC(C#N)(c1ccccc1)c1ccccc1)C2`, the IC50 in series [1] is under 10 nM. In addition, the Kb in series [2] is under 0.01 nM.

In the case of `C[N@+]1(CC2CC2)C2CCC1C[C@@H](CC(C#N)(c1ccccc1)c1ccccc1)C2`, the IC50 in [1] was under 10 nM. In [2], the Kb was 0.0251 nM.

As for `C[N@+]1(CCOCc2ccccc2)C2CCC1C[C@@H](CC(C#N)(c1ccccc1)c1ccccc1)C2`, the IC50 in [1] is under 10 nM. The Kb in series [2] was under 0.01 nM.

`C[N+]1(CC2CC2)[C@@H]2CC[C@H]1C[C@@H](CC(C#N)(c1ccccc1)c1ccccc1)C2` (mixture of isomers): in series [1], the IC50 is under 10 nM. In addition, the Kb in [2] was 0.0501 nM.

In the case of `C[N+]1(CCO)[C@@H]2CC[C@H]1C[C@@H](CC(C#N)(c1ccccc1)c1ccccc1)C2` (mixture of isomers), the IC50 in [1] was under 10 nM. Further, in [2], the Kb was 0.158 nM.

In the case of `C[N+]1(Cc2ccccc2)[C@@H]2CC[C@H]1C[C@@H](CC(C#N)(c1ccccc1)c1ccccc1)C2` (mixture of isomers), the half-inhibitory concentration (IC50) in [1] came to 318 nM.

Turning to `C=CCCCC[N+]1(C)[C@@H]2CC[C@H]1C[C@@H](CC(C#N)(c1ccccc1)c1ccccc1)C2` (mixture of isomers), in series [1], the IC50 is 85.2 nM.

Consider `COCCOCC[N+]1(C)[C@@H]2CC[C@H]1C[C@@H](CC(C#N)(c1ccccc1)c1ccccc1)C2` (mixture of isomers), for which the 50% inhibitory concentration (IC50) in [1] was under 10 nM. Also, the Kb in [2] is 0.631 nM.

As to `C=CCCCC[N@+]1(C)C2CCC1C[C@H](CC(C#N)(c1ccccc1)c1ccccc1)C2` [listing 2 of 2 here], the pA2 entry in series [9] was “Active”.
